The source made the active and inactive calls. No cut-off for these calls is given here.
Key:
NCI-H460 [1] = test: Induction of apoptosis in human NCI-H460 cells assessed as viable cells at 5 uM after 6 hrs by annexinV-propidium iodide staining based flow cytometric analysis relative to control; type: functional; settings: NCI-H460, 6 h, read-out: Activity
Summary of the method: (§1)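 H460 cells plated for 6 h, then treated with 5, 10 or 20 μM. Cells washed, trypsin-EDTA detached and resuspended in PBS, then stained with annexin V and propidium iodide plus RNase and 0.1% Triton X-100 for 30 min at 37 °C before flow cytometry. Figure legend gives 6 h incubation.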

NCI-H460 [2] = test: Induction of GRP78 mRNA expression in human NCI-H460 cells after 3 hrs by real time quantitative PCR analysis; type: functional, cell-based
Summary of the method: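 H460 cells treated across a concentration range for 3 h. GRP78 mRNA quantified by RT-qPCR, normalized to β-actin and expressed as percent of vehicle.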

NCI-H460 [3] = test: Induction of apoptosis in human NCI-H460 cells assessed as late apoptotic cells at 10 uM after 6 hrs by annexinV-propidium iodide staining based flow cytometric analysis relative to control; type: functional; summary of the method: as §1
NCI-H460 [4] = test: Induction of apoptosis in human NCI-H460 cells assessed as non-viable necrotic cells at 10 uM after 6 hrs by annexinV-propidium iodide staining based flow cytometric analysis relative to control; type: functional; summary of the method: as §1
Mus musculus = test: Toxicity in ICR mouse assessed as organ weight change at 400 to 800 mg/kg; type: organism-based; set-up: dose 400-800 mg/kg; settings: in vivo
NCI-H460 [5] = test: Induction of XBP-1 mRNA expression in human NCI-H460 cells after 3 hrs by real time quantitative PCR analysis
NCI-H460 [6] = test: Induction of apoptosis in human NCI-H460 cells assessed as viable cells at 10 uM after 6 hrs by annexinV-propidium iodide staining based flow cytometric analysis relative to control; type: functional; settings: NCI-H460, 6 h, read-out: Activity; summary of the method: as §1
NCI-H460 [7] = test: Induction of apoptosis in human NCI-H460 cells assessed as non-viable necrotic cells at 5 uM after 6 hrs by annexinV-propidium iodide staining based flow cytometric analysis relative to control; type: functional; summary of the method: as §1
NCI-H460 [8] = test: Induction of apoptosis in human NCI-H460 cells assessed as activation of caspase 9 activation at 20 uM after 24 hrs by Western blot analysis; type: functional, cell-based
NCI-H460 [9] = test: Induction of GRP78 mRNA expression in human NCI-H460 cells after 1 hrs by real time quantitative PCR analysis; type: functional, cell-based
Summary of the method: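 H460 cells treated across a concentration range for 1 h. GRP78 mRNA quantified by RT-qPCR, normalized to β-actin and expressed as percent of vehicle.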

[10] = molecular target: Transcription factor Jun (Homo sapiens) (UniProt P05412); test: Induction of c-Jun phosphorylation in human NCI-H460 cells at 20 uM after 3 hrs by Western blot analysis; type: cell-based
Chain of Transcription factor Jun (Homo sapiens) (P05412 whole entry): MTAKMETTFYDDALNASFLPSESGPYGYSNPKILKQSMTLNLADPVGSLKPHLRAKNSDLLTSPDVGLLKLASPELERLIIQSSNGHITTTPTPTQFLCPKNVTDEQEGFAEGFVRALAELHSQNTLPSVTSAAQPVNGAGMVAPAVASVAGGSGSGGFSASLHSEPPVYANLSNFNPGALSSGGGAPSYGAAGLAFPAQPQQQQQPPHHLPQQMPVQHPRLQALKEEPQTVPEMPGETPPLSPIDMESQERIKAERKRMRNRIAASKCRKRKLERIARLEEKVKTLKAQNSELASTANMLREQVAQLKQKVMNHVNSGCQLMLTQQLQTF
Summary of the method: (§2)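 H460 cells cultured in RPMI 1640 with 5% heat-inactivated FBS at 37 C, 10% CO2; exposed to 20 μM for a time course. Lysed at 0 C in Tris-HCl pH 7.4 buffer with NP40, SDS, and protease/phosphatase inhibitors. Phospho-c-Jun detected by Western blot with chemiluminescence, actin as loading control; band density quantified.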

NCI-H460 [11] = test: Induction of ATF-4 protein expression level in human NCI-H460 cells after 6 hrs by Western blot analysis; type: functional, cell-based
Summary of the method: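 H460 cells exposed to 20 μM for varying times, or to a range of concentrations for 6 h. ATF-4 and XBP-1 protein measured by Western blot with actin as loading control.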

[12] = molecular target: Transcription factor Jun (Homo sapiens) (UniProt P05412); test: Induction of c-Jun phosphorylation in human NCI-H460 cells at 20 uM after 12 hrs by Western blot analysis; type: cell-based; summary of the method: as §2
NCI-H460 [13] = test: Cytotoxicity against human NCI-H460 cells assessed as reduction of cell survival after 24 hrs by CellTiter-Glo analysis; type: functional, cell-based
Summary of the method: (§3)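 H460 cells (5 × 10^3/well) seeded overnight, then given fresh medium containing compound from DMSO stock (final 5, 10, 20 μM; 2.5–30 μM in the figure) for 24 h. Viability measured with CellTiter-Glo and expressed as percent of vehicle-treated cells; Student's t test.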

NCI-H460 [14] = test: Antitumor activity against human NCI-H460 cells xenografted in ip dosed nude Balb/cA mouse assessed as decrease in tumor volume administered qd for 20 days; type: functional, organism-based
Summary of the method: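 BALB/cA nu/nu female athymic mice bearing sc right-flank xenografts (3 × 10^6 H460 cells in PBS); once-daily ip dosing began on day 10, when tumors reached 100–300 mm3. Water-soluble liposome preparation in PBS at 10 or 50 mg/kg; controls received liposome vehicle in PBS. Volume = lw²/2; T/C read on day 22. Seven mice per group, mean ± SD; Student's t test.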

NCI-H460 [15] = test: Induction of CHOP expression in human NCI-H460 cells at 15 to 20 uM after 24 hrs by Western blot analysis; type: functional, cell-based
Summary of the method: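 H460 cells treated for 24 h at the indicated concentrations; whole-cell lysates probed for CHOP by Western blot, with actin as loading control.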

NCI-H460 [16] = test: Cytotoxicity against human NCI-H460 cells assessed as reduction of cell viability at 5 to 20 uM after 24 hrs by CellTiter-Glo analysis; type: functional, cell-based; summary of the method: as §3
NCI-H460 [17] = test: Induction of apoptosis in human NCI-H460 cells assessed as late apoptotic cells at 5 uM after 6 hrs by annexinV-propidium iodide staining based flow cytometric analysis relative to control; type: functional; summary of the method: as §1
NCI-H460 [18] = test: Increase in p53 expression in human NCI-H460 cells after 1 to 12 hrs by Western blot analysis; type: functional, cell-based
Summary of the method: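 H460 cells exposed to 20 μM for varying times, or to a range of concentrations for 12 h. Lysates made in Tris-HCl pH 7.4/NaCl/NP40/SDS buffer with protease and phosphatase inhibitors, then probed for p53 by Western blot with chemiluminescent detection; bands quantified by densitometry.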

NCI-H460 [19] = test: Induction of CHOP protein expression in human NCI-H460 cells at 20 uM after 6 to 24 hrs by Western blot analysis; type: functional, cell-based
Summary of the method: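 H460 cells treated for 6–24 h, or across a range of concentrations. CHOP protein measured by Western blot, densitometry expressed as percent of control; Student's t test.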

NCI-H460 [20] = test: Induction of CHOP mRNA expression in human NCI-H460 cells after 6 hrs by real time quantitative PCR analysis; type: functional, cell-based
Summary of the method: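 H460 cells exposed to a concentration range for 6 or 12 h. CHOP mRNA measured by RT-PCR/qPCR and normalized to β-actin.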

NCI-H460 [21] = test: Cytotoxicity against human NCI-H460 cells assessed as reduction of cell viability at 5 to 30 uM after 24 hrs by CellTiter-Glo analysis; type: functional, cell-based; summary of the method: as §3
[22] = molecular target: Transcription factor Jun (Homo sapiens) (UniProt P05412); test: Induction of c-Jun phosphorylation in human NCI-H460 cells at 20 uM by Western blot analysis; type: cell-based; settings: TDE = time-dependent effect
Summary of the method: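 H460 cells in RPMI 1640 with 5% FBS, treated at 20 μM for 12 h. Lysates in Tris-HCl pH 7.4, NP40, SDS buffer with protease/phosphatase inhibitors. p-c-Jun examined by Western blot with HRP secondary and chemiluminescence, actin as equal-loading control.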

NCI-H460 [23] = test: Induction of apoptosis in human NCI-H460 cells assessed as morphological changes at 5 to 20 uM after 24 hrs by light microscopic analysis; type: functional, cell-based
Summary of the method: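 H460 cells treated at 5, 10 or 20 μM for 24 h; morphology imaged by light microscope at 20× magnification.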

NCI-H460 [24] = test: Induction of apoptosis in human NCI-H460 cells after 6 hrs by Flow cytometric analysis; type: functional, cell-based; summary of the method: as §1

## COc1cccc(/C=C/C(=O)/C=C/c2cccc(OC)c2OC)c1OC
NCI-H460 [1]
  viability at 5 µM: 89.4%
NCI-H460 [2]
  Activity: Dose-dependent effect
NCI-H460 [3]
  Activity: 3.3%
NCI-H460 [4]
  Activity: 1.49%
Mus musculus
  Activity: Non-toxic
NCI-H460 [5]
  Activity: Dose-dependent effect
NCI-H460 [6]
  viability at 10 µM: 72.5%
NCI-H460 [7]
  Activity: 0.55%
NCI-H460 [8]
  Activity: Active
NCI-H460 [9]
  Activity: Active
[10]
  Activity: Active
NCI-H460 [11]
  Activity: Dose-dependent effect
[12]
  Activity: Active
NCI-H460 [13]
  Activity: Dose-dependent effect
NCI-H460 [14]
  Activity: Dose-dependent effect
NCI-H460 [15]
  Activity: Active
NCI-H460 [16]
  Activity: Active
NCI-H460 [17]
  Activity: 2.62%
NCI-H460 [18]
  Activity: Dose-dependent effect
NCI-H460 [19]
  Activity: Active
NCI-H460 [20]
  Activity: Dose-dependent effect
NCI-H460 [21]
  Activity: Active
[22]
  Activity: tde
NCI-H460 [23]
  Activity: Active
NCI-H460 [24]
  Activity: Dose-dependent effect
